In brackets after ≈: the same amount, converted by molar mass.
What was measured:
[1] = tested on: MCF-7 human breast cancer cells; assay: MCF-7 cell growth, sulforhodamine B; assay type: cell-based
[2] = tested on: MDA/MB-435 (breast); assay: MTT cytotoxicity assay, MDA/MB-435; assay type: cell-based; conditions: Homo sapiens, MDA-MB-435, 72 h, read-out: Cytotoxic activity IC50
Procedure, shortened: (§1)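 Test compounds at 0.0009–5 µg/mL were incubated with the human tumour cells for 72 h. Growth was read by the cells' reduction of yellow MTT to blue formazan.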

[3] = tested on: HCT-8 (colon); assay: MTT cytotoxicity assay, HCT-8; assay type: cell-based; conditions: Homo sapiens, HCT-8, 72 h, read-out: Cytotoxic activity IC50
Procedure, shortened: as §1

[4] = tested on: SF-295 (glyoblastoma); assay: MTT cytotoxicity assay, SF-295; assay type: cell-based; conditions: Homo sapiens, SF-295, 72 h, read-out: Cytotoxic activity IC50
Procedure, shortened: as §1

[5] = tested on: HL-60 (leukemia); assay: MTT cytotoxicity assay, HL-60; assay type: cell-based; conditions: Homo sapiens, HL-60, 72 h, read-out: Cytotoxic activity IC50
Procedure, shortened: as §1

[6] = tested on: bovine brain tubulin; assay: [3H]colchicine binding to tubulin; conditions: 1 μM drug; 1.0 μM tubulin, 5.0 μM [3H]colchicine, 10 min 37 °C

Compound	Fold less active than CA4 as an inhibitor of MCF-7 cell growth ([1]; in comparison with CA4)	IC50 [2]	IC50 [3]	IC50 [4]	IC50 [5]	IC50 ([1]; Homo sapiens, MCF7, 48 h, read-out: MCF-7 cell growth IC50 ± SD)	Colchicine binding % inhibition ± SD [6]
COc1ccc(Sc2cc(OC)c(OC)c(OC)c2)cc1 [compound 1, 1,2,3-trimethoxy-5-[(4-methoxyphenyl)thio]benzene]	about 10 fold	0.001 µg/mL (≈ 0.00326 µM)	0.01 µg/mL (≈ 0.0326 µM)	0.01 µg/mL (≈ 0.0326 µM)	0.001 µg/mL (≈ 0.00326 µM)	–	–
COc1ccc([S+]([O-])c2cc(OC)c(OC)c(OC)c2)cc1 (stereo not drawn) [compound 2, 1,2,3-trimethoxy-5[(4-methoxyphenyl)sulfinyl]benzene]	–	0.09 µg/mL (≈ 0.279 µM)	0.15 µg/mL (≈ 0.465 µM)	0.47 µg/mL (≈ 1.46 µM)	0.11 µg/mL (≈ 0.341 µM)	–	–
COc1ccc(S(=O)(=O)c2cc(OC)c(OC)c(OC)c2)cc1 [compound 3, 1,2,3-trimethoxy-5[(4-methoxyphenyl)sulfonyl]benzene]	–	0.75 µg/mL (≈ 2.22 µM)	3.95 µg/mL (≈ 11.7 µM)	2.61 µg/mL (≈ 7.71 µM)	1.53 µg/mL (≈ 4.52 µM)	–	–
COc1ccc(/C=C\c2cc(OC)c(OC)c(OC)c2)cc1O [CA4, combretastatin A-4, reference compound]	–	–	–	–	–	1.4 ± 0.1 nM	85 ± 5%

Reference: paper PMC2714051 (European journal of medicinal chemistry, 2008)
